Source: ChEMBL document CHEMBL4049423, “Discovery of Novel 1,4-Diacylpiperazines as Selective and Cell-Active eIF4A3 Inhibitors” (J Med Chem, 2017)

Tests used:
[1] = target: T1, Eukaryotic initiation factor 4A-III (Homo sapiens, UniProt P38919); assay: Inhibition of MLN51-induced full-length human recombinant His6-tagged eIF4A3 RNA dependent ATPase activity expressed in Escherichia coli BL21(DE3) using single stranded poly(U) RNA as substrate after 30 mins by ADP-Glo luminescence assay
Procedure, shortened: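 ADP-Glo luminescence read-out with 150 nM eIF4A3 plus an equimolar amount of MLN51. Substrates were 35 μM ATP and 1.5 μg/mL poly(U), both at Km. Buffer: 20 mM Tris-HCl pH 7.5, 2.5 mM MgCl2, 100 mM KCl, 1 mM DTT, 0.01% Tween20. Enzyme was added last to start the reaction, then incubated 30 min at room temperature. No-enzyme wells were taken as 100% inhibition and the complete reaction as 0%.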

[2] = target: T1, Eukaryotic initiation factor 4A-III; assay: Inhibition of eIF4A3 (unknown origin) expressed in HEK293T cells assessed as NMD suppression at 10 uM after 6 hrs by luciferase reporter gene assay relative to control; type: cell-based
Procedure, shortened: (§1)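 HEK293T cells were co-transfected (Lipofectamine LTX) with the pGL4.12 SV40-Luc2CP-BGG NMD reporter and a pRL-TK renilla control. After 24 h of transfection, cells were treated with compound for 6 h. Firefly/renilla luciferase ratio was measured by dual-luciferase assay and normalized to DMSO-treated cells, n = 2.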

[3] = target: T1, Eukaryotic initiation factor 4A-III; assay: Inhibition of eIF4A3 (unknown origin) expressed in HEK293T cells assessed as NMD suppression at 3 uM after 6 hrs by luciferase reporter gene assay relative to control; type: cell-based; procedure, shortened: as §1
[4] = target: Eukaryotic initiation factor 4A-I (Homo sapiens, UniProt P60842); assay: Inhibition of eIF4G-induced full-length human recombinant His6-tagged eIF4A1 RNA dependent ATPase activity expressed in Escherichia coli BL21(DE3) using single stranded poly(U) RNA as substrate after 40 mins by ADP-Glo luminescence assay
Eukaryotic initiation factor 4A-I, sequence (P60842 whole entry): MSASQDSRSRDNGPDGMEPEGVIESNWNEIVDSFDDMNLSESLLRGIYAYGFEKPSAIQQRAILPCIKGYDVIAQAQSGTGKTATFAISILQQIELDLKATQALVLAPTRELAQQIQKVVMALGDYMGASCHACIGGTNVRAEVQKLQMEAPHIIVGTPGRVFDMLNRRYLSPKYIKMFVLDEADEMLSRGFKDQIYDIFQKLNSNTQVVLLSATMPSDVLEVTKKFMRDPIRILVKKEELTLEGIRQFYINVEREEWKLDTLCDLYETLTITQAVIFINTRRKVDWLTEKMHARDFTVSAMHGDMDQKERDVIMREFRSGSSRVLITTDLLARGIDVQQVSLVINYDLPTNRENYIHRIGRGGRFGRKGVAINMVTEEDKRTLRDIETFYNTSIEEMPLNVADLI
Procedure, shortened: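 100 nM eIF4A1 with equimolar eIF4B and eIF4G, 35 μM ATP and 1.5 μg/mL poly(U), both at Km. Buffer: Tris-HCl pH 7.5, MgCl2, KCl, DTT, Tween20. The reaction was started with enzyme and run 40 min at room temperature, with ADP read by ADP-Glo luminescence. No-enzyme wells were set as 100% inhibition.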

[5] = target: Eukaryotic initiation factor 4A-II (Homo sapiens, UniProt Q14240); assay: Inhibition of eIF4G-induced human recombinant His6-tagged eIF4A2 RNA dependent ATPase activity using single stranded poly(U) RNA as substrate after 40 mins by ADP-Glo luminescence assay
Eukaryotic initiation factor 4A-II, sequence (Q14240 whole entry): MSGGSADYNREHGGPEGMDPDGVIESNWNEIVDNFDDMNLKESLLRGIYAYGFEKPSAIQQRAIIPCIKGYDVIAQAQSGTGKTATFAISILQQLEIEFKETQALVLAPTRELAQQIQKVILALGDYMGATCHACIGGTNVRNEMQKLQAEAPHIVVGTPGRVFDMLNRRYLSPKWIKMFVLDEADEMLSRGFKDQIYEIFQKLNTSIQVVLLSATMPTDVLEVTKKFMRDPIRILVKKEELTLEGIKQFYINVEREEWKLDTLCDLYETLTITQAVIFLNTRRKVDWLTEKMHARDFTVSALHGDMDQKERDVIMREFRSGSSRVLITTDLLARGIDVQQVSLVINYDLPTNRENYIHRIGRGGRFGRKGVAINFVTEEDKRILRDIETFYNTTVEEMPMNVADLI
Procedure, shortened: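 eIF4A2 was a purchased His-tagged human protein, used at 100 nM with equimolar eIF4B and eIF4G. Substrates were 20 μM ATP and 3.0 μg/mL poly(U), both at Km. The reaction was started with enzyme in Tris-HCl pH 7.5/MgCl2/KCl/DTT/Tween20 buffer and run 40 min at room temperature. ADP-Glo read-out, with the no-enzyme control set as 100% inhibition.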

[6] = target: T2, ATP-dependent RNA helicase DHX29 (Homo sapiens, UniProt Q7Z478); assay: Inhibition of human recombinant full-length FLAG-His-tagged DHX29 RNA dependent ATPase activity expressed in baculovirus infected Sf9 insect cells using single stranded poly(U) RNA as substrate after 30 mins by ADP-Glo luminescence assay
T2 sequence (Q7Z478 whole entry): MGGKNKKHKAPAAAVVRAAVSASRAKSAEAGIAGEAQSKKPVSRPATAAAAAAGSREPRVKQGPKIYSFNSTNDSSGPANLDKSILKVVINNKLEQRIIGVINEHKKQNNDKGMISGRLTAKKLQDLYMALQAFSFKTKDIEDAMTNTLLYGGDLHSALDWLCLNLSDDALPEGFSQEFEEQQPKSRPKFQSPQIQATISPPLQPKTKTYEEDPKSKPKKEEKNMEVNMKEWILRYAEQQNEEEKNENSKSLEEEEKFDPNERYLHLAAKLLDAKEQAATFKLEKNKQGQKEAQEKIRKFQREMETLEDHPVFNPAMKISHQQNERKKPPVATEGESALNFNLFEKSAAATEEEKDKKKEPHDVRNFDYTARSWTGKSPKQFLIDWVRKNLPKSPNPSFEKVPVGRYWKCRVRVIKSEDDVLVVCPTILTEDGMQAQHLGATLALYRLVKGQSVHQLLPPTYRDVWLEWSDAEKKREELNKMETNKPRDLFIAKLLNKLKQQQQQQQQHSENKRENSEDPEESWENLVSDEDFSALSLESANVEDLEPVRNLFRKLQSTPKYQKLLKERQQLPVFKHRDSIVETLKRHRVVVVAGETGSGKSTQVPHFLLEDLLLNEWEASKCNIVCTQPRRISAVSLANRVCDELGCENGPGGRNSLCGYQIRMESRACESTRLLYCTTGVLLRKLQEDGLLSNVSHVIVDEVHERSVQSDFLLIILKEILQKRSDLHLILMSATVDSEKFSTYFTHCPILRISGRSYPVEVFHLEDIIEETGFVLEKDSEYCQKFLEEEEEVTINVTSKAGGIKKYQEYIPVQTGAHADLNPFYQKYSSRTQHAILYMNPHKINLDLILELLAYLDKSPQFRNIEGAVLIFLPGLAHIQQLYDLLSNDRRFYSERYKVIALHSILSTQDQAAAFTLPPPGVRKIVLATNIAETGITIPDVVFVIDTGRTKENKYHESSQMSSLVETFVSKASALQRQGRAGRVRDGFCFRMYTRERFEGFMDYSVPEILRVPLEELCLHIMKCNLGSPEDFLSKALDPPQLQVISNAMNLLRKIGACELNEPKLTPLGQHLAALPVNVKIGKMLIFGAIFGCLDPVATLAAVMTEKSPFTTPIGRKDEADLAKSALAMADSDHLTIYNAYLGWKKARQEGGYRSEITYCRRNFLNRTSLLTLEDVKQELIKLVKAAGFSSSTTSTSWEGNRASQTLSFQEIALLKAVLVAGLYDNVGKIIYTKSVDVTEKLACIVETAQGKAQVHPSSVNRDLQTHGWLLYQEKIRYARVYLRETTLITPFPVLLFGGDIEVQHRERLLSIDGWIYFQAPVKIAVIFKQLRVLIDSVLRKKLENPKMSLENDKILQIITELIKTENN
Procedure, shortened: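 DHX29 was Ni-NTA and Superdex 200 purified and used at 6.4 nM. Substrates were 30 μM ATP and 1.8 μg/mL poly(U), both at Km. Run in pH 7.5 Tris/MgCl2/KCl/DTT/Tween20 buffer, started with enzyme, 30 min at room temperature. ADP detected by ADP-Glo luminescence, with no-enzyme wells as 100% inhibition.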

[7] = target: U5 small nuclear ribonucleoprotein 200 kDa helicase (Homo sapiens, UniProt O75643); assay: Inhibition of human recombinant full-length His-tagged BRR2 RNA dependent ATPase activity expressed in baculovirus infected Sf9 insect cells using single stranded poly(U) RNA as substrate after 30 mins by ADP-Glo luminescence assay
U5 small nuclear ribonucleoprotein 200 kDa helicase, sequence (O75643 whole entry): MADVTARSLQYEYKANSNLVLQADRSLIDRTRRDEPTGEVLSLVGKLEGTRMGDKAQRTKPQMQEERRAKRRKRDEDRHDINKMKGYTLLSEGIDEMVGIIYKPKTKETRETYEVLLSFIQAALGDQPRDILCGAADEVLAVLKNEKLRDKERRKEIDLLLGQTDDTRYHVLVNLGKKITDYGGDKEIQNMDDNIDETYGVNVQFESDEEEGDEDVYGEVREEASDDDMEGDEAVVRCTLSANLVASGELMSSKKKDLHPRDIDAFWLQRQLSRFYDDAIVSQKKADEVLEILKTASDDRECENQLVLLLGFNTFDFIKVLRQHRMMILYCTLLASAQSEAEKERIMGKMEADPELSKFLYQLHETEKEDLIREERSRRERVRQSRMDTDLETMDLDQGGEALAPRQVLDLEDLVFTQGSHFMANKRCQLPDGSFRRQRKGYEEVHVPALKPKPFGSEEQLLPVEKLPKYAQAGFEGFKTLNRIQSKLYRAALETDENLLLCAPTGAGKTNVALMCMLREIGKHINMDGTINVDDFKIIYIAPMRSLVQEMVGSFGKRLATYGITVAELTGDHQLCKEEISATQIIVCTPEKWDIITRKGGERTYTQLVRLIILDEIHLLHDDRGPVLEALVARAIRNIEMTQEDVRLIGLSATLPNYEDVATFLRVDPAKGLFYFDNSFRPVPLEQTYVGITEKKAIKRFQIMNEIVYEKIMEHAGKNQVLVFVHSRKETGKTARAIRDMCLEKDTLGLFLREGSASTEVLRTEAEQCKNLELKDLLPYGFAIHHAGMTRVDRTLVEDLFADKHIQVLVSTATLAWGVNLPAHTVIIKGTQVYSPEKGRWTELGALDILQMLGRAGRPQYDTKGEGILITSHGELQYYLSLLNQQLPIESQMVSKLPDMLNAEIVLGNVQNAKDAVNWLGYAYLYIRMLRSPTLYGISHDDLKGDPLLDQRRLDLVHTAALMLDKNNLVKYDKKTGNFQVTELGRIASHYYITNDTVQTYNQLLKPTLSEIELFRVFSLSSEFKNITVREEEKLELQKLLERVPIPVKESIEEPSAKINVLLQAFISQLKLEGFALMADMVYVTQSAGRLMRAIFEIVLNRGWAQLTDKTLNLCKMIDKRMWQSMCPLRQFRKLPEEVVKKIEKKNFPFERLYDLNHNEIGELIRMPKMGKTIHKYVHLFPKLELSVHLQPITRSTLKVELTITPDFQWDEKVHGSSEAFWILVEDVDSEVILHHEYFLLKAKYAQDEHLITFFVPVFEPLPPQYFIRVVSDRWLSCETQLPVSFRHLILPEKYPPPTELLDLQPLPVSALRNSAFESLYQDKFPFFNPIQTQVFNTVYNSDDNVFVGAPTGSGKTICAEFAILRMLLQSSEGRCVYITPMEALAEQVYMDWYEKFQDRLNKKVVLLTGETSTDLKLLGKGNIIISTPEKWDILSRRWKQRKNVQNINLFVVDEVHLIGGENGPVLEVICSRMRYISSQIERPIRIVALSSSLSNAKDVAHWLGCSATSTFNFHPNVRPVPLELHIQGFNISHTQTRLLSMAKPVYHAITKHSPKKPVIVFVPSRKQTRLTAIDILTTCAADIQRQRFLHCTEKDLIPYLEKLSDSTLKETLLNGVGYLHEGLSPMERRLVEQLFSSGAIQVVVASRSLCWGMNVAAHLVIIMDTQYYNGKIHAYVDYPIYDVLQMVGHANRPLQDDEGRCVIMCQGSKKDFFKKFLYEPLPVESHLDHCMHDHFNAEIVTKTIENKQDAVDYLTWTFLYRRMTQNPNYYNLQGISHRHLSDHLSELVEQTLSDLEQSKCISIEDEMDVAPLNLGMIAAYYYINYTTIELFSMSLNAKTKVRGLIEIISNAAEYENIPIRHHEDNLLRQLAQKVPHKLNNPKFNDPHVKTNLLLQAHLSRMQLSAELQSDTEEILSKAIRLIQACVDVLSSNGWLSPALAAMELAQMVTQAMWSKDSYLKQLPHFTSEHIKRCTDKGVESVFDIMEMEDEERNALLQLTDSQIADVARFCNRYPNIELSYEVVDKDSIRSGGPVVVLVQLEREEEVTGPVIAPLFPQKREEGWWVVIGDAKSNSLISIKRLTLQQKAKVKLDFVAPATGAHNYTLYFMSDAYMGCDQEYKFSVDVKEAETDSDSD
Procedure, shortened: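 BRR2 was Ni-NTA and gel-filtration purified and used at 6.25 nM. Substrates were 20 μM ATP and 2.5 μg/mL poly(U), both at Km. Buffer: 20 mM Tris-HCl pH 7.5, 2.5 mM MgCl2, 100 mM KCl, 1 mM DTT, 0.01% Tween20. Started with enzyme and incubated 30 min at room temperature, with ADP-Glo luminescence read-out.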

[8] = target: T1, Eukaryotic initiation factor 4A-III; assay: Binding affinity to full-length human recombinant His6-tagged eIF4A3 expressed in Escherichia coli BL21(DE3) by surface plasmon resonance assay
Procedure, shortened: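 eIF4A3 immobilized on CM7 chip by amine coupling (5000–10 000 RU) in HBS-P+ with 1 mM DTT. Binding run at 25 °C in 20 mM Tris-HCl pH 8.0, 150 mM NaCl, 0.2 mM TCEP, 0.02% P20, 1−2% DMSO. Compound injected at 6−12 concentrations for 60−120 s at 50 μL/min, dissociation followed 120−1200 s. Sensorgrams double-referenced, globally fitted to 1:1 model.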

[9] = target: T1, Eukaryotic initiation factor 4A-III; assay: Binding affinity to full-length human recombinant His6-tagged eIF4A3 expressed in Escherichia coli BL21(DE3) assessed as association rate constant by surface plasmon resonance assay
Procedure, shortened: (§2)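 eIF4A3 amine-coupled to a CM7 sensor chip (5000–10 000 RU) in HBS-P+ with 1 mM DTT. Binding was run at 25 °C in 20 mM Tris-HCl pH 8.0, 150 mM NaCl, 0.2 mM TCEP, 0.02% P20 and 1–2% DMSO. Compound series of 6–12 concentrations were injected for 60–120 s at 50 μL/min, with dissociation followed for 120–1200 s. Sensorgrams were double-referenced and globally fitted to a 1:1 model.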

[10] = target: T1, Eukaryotic initiation factor 4A-III; assay: Binding affinity to full-length human recombinant His6-tagged eIF4A3 expressed in Escherichia coli BL21(DE3) assessed as dissociation rate constant by surface plasmon resonance assay; procedure, shortened: as §2
[11] = target: T1, Eukaryotic initiation factor 4A-III; assay: Binding affinity to full-length human recombinant His6-tagged eIF4A3 expressed in Escherichia coli BL21(DE3) assessed as dissociation half life by surface plasmon resonance assay; procedure, shortened: as §2

T1 sequence (P38919 whole entry): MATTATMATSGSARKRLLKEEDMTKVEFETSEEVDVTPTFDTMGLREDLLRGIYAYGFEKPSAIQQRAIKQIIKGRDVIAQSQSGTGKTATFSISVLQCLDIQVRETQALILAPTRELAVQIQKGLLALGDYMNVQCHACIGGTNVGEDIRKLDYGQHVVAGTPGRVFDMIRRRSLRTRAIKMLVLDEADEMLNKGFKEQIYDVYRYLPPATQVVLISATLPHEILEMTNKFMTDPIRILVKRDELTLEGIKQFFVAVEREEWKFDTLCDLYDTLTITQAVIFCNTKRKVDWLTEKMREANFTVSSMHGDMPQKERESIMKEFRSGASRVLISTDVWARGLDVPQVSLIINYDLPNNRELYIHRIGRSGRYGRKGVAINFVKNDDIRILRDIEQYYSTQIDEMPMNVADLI

IC50 [1]: 0.26 µM
fold change (FC) [2]: 3.69
fold change (FC) [3]: 2.72
IC50 [4]: > 100 µM
IC50 [5]: > 100 µM
IC50 [6]: > 100 µM
IC50 [7]: > 100 µM
Kd [8]: 0.043 µM
K [9]: 1.6 ×10⁴ /M/s
K [10]: 6.9 ×10⁻⁴ /s
T1/2 [11]: 16.8 min
SMILES: Cc1c(C(=O)N2CCN(C(=O)c3ccc(Br)cc3)[C@@H](c3ccc(Cl)cc3)C2)cnn1-c1cccc(C#N)c1
